Test results from ChEMBL document CHEMBL3085774, “Design of novel potent inhibitors of human uridine phosphorylase-1: synthesis, inhibition studies, thermodynamics, and in vitro influence on 5-fluorouracil cytotoxicity” (J Med Chem, 2013).
Blank lines part the entries; values can stand above or below the compound they belong to. Calls of active or inactive are those of the source. The calls are words filed in the database; no cut-off is given here.

Experiments:
Uridine phosphorylase 1 [1] = target: T1, Uridine phosphorylase 1 (Homo sapiens, UniProt Q16831); assay: Inhibition of human recombinant UP1 expressed in Escherichia coli Rosetta (DE3) using URD and inorganic phosphate as substrate at 1 uM after 60 seconds by spectrophotometric analysis relative to control
How it was run: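 Assay mix: 100 mM Tris pH 7.4, 100 nM recombinant hUP1, uridine 50 μM and Pi 2 mM (their Km values), inhibitor 1 μM final. Run 60 s at 37 °C under initial-rate conditions, following A280 decrease as uridine converts to uracil. Percent inhibition relative to uninhibited activity; DMSO control at up to 1% final.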
Target sequence in this assay (Q16831 whole entry, looked up): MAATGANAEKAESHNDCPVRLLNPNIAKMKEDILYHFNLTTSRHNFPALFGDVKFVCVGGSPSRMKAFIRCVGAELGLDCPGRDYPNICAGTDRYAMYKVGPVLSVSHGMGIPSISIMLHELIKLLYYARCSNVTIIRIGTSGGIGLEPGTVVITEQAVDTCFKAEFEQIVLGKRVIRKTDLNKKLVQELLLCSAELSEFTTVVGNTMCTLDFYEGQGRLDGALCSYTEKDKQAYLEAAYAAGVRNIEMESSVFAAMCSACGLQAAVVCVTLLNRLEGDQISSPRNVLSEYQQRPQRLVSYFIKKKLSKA

Uridine phosphorylase 1 [2] = target: T1, Uridine phosphorylase 1; assay: Uncompetitive inhibition of human recombinant UP1 expressed in Escherichia coli Rosetta (DE3) using inorganic phosphate as substrate by Lineweaver-Burk plot analysis
How it was run: (§1)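 Pi varied 0.1–12 mM with uridine fixed at 50 μM. Four inhibitor levels (0.1–5 μM), 100 nM enzyme, 100 mM Tris pH 7.4, 37 °C. Initial rates read as decreasing A280. Kis from slopes and Kii from intercepts of Lineweaver–Burk plots; inhibition mode from line patterns. Duplicates.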
Target sequence in this assay (Q16831 whole entry, looked up): as above

Uridine phosphorylase 1 [3] = target: T1, Uridine phosphorylase 1; assay: Competitive inhibition of human recombinant UP1 expressed in Escherichia coli Rosetta (DE3) using URD as substrate by Lineweaver-Burk plot analysis
How it was run: (§2)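 Uridine varied 20–600 μM with Pi fixed at 2 mM. Four inhibitor levels from 0.1 to 5 μM, 100 nM hUP1, 100 mM Tris pH 7.4, 37 °C. Uracil formation followed as the fall in A280 under initial-rate conditions. Kis from slopes and Kii from intercepts of Lineweaver–Burk plots; mode taken from line patterns. Duplicate measurements.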
Target sequence in this assay (Q16831 whole entry, looked up): as above

Thymidine phosphorylase = target: T2, Thymidine phosphorylase (Homo sapiens, UniProt P19971); assay: Inhibition of human thymidine phosphorylase
T2 sequence (P19971 whole entry): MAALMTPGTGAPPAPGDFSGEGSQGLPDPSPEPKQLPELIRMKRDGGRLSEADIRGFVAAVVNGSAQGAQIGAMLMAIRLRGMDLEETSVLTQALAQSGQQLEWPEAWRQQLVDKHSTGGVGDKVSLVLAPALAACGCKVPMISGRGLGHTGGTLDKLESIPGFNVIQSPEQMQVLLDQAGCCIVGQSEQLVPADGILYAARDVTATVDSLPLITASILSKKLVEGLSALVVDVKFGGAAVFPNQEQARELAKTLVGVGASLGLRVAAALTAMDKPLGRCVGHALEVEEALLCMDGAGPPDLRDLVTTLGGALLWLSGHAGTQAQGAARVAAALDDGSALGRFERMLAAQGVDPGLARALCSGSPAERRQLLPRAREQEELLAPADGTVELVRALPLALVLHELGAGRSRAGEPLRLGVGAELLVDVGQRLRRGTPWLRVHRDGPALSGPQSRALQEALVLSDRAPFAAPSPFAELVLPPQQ

Uridine phosphorylase 1 [4] = target: T1, Uridine phosphorylase 1; assay: Time dependent inhibition of human recombinant UP1 expressed in Escherichia coli Rosetta (DE3) using URD and inorganic phosphate as substrate at 1 uM by spectrophotometric analysis
How it was run: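 Enzyme (100 nM) preincubated with 1 μM inhibitor (final), then added to the standard reaction mix (Tris pH 7.4, 50 μM uridine, 2 mM Pi, 37 °C) at times up to 30 min. Change in initial velocity followed by A280 and percent inhibition calculated.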
Target sequence in this assay (Q16831 whole entry, looked up): as the sequence (Q16831 whole entry, looked up) above

Uridine phosphorylase 1 [5] = target: T1, Uridine phosphorylase 1; assay: Non-competitive inhibition of human recombinant UP1 expressed in Escherichia coli Rosetta (DE3) using inorganic phosphate as substrate assessed as equilibrium dissociation constant for enzyme-substrate-inhibitor complex by Lineweaver-Burk plot analysis; how it was run: as §1
Target sequence in this assay (Q16831 whole entry, looked up): as the sequence (Q16831 whole entry, looked up) above

Uridine phosphorylase 1 [6] = target: T1, Uridine phosphorylase 1; assay: Non-competitive inhibition of human recombinant UP1 expressed in Escherichia coli Rosetta (DE3) using inorganic phosphate as substrate assessed as equilibrium dissociation constant for enzyme-inhibitor complex by Lineweaver-Burk plot analysis; how it was run: as §1
Target sequence in this assay (Q16831 whole entry, looked up): as the sequence (Q16831 whole entry, looked up) above

Uridine phosphorylase 1 [7] = target: T1, Uridine phosphorylase 1; assay: Binding affinity to human recombinant UP1 expressed in Escherichia coli Rosetta (DE3) by isothermal titration calorimetric analysis
How it was run: (§3)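 ITC at 310.15 K (37 °C): 56 μM hUP1 in 50 mM Tris HCl pH 7.4, alone or as binary complex with 10 mM Pi or R1P (50–200 μM, final). One 0.5 μL injection (discarded), then 26 injections of 1.5 μL ligand. Dilution heats subtracted. Fit to one-set-of-sites model for ΔH°, Keq and n; ΔG° and ΔS° calculated.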
Target sequence in this assay (Q16831 whole entry): as the sequence (Q16831 whole entry, looked up) above

HT-29 [8] = assay: Potentiation of 5-FU-induced cytotoxicity against human HT-29 cells assessed as reduction in compound IC50 at 30 uM after 72 hrs by MTT assay relative to control; type: functional
How it was run: (§4)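 5-FU concentration–response over 72 h (HaCat 0.25–20 μM; HT-29 0.25–50 μM; SW-620 0.5–150 μM), with or without 30 μM inhibitor. Seeding and adhesion as for the viability assay. MTT read-out at 495 nm; 5-FU IC50 from semilog curves by nonlinear regression. Three independent experiments in quadruplicate; one-way ANOVA with Bonferroni test.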

HaCaT [9] = assay: Effect on 5-FU-induced cytotoxicity against human HaCaT cells at 30 uM after 72 hrs by MTT assay; type: cell-based; how it was run: as §4
[10] = Inhibition of mouse UPase by Dixon plot analysis
HaCaT [11] = assay: Cytotoxicity against human HaCaT cells at 1 to 100 uM after 72 hrs by MTT assay; type: cell-based
How it was run: (§5)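 Cells seeded at 7 × 10³ per well, allowed to adhere 48 h (HaCat) or 24 h (HT-29, SW-620). Exposed 72 h to 1–100 μM compound, 37 °C, 5% CO2. MTT 10% (v/v) for 3 h; formazan dissolved in DMSO and read at 495 nm. Viability relative to untreated cells; controls of medium and 1% DMSO. Mean ± SEM of three experiments in quadruplicate.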

HT-29 [12] = assay: Cytotoxicity against human HT-29 cells at 1 to 100 uM after 72 hrs by MTT assay; type: functional, cell-based; how it was run: as §5
SW-620 [13] = assay: Potentiation of 5-FU-induced cytotoxicity against human SW620 cells assessed as reduction in compound IC50 at 30 uM after 72 hrs by MTT assay relative to control; type: functional; how it was run: as §4
HT-29 [14] = assay: Protection against 5-FU-induced cytotoxicity against human HT-29 cells assessed as increase in compound IC50 at 30 uM after 72 hrs by MTT assay relative to control
SW-620 [15] = assay: Cytotoxicity against human SW620 cells at 1 to 100 uM after 72 hrs by MTT assay; type: functional, cell-based; how it was run: as §5
Uridine phosphorylase 1 [16] = target: T1, Uridine phosphorylase 1; assay: Binding affinity to human recombinant UP1-R1P binary complex expressed in Escherichia coli Rosetta (DE3) at 50 uM R1P by isothermal titration calorimetric analysis; how it was run: as §3
Target sequence in this assay (Q16831 whole entry): as the sequence (Q16831 whole entry, looked up) above

[17] = Half life in mouse plasma; type: ADME, cell-free
Uridine phosphorylase 1 [18] = target: T1, Uridine phosphorylase 1; assay: Induction of uridine phosphorylase-mediated drug metabolism in human liver
Uridine phosphorylase 1 [19] = target: T1, Uridine phosphorylase 1; assay: Non-competitive inhibition of human recombinant UP1 expressed in Escherichia coli Rosetta (DE3) using URD as substrate assessed as equilibrium dissociation constant for enzyme-substrate-inhibitor complex by Lineweaver-Burk plot analysis; how it was run: as §2
Uridine phosphorylase 1 [20] = target: T1, Uridine phosphorylase 1; assay: Non-competitive inhibition of human recombinant UP1 expressed in Escherichia coli Rosetta (DE3) using URD as substrate assessed as equilibrium dissociation constant for enzyme-inhibitor complex by Lineweaver-Burk plot analysis; how it was run: as §2

- Kii (Uridine phosphorylase 1 [5]): 317 nM
- Kis (Uridine phosphorylase 1 [6]): 547 nM
- Kd (Uridine phosphorylase 1 [7]): 1.2 µM
- Kis (Uridine phosphorylase 1 [3]): 130 nM
- Ki [10]: 0.1 µM
Structure (SMILES): O=c1[nH]c(=O)n(COCCO)cc1Cc1ccccc1
- Activity (HT-29 [8]): inactive
- Activity (HaCaT [9]): Non-toxic

- Kii (Uridine phosphorylase 1 [2]): 127 nM
- Kis (Uridine phosphorylase 1 [3]): 68 nM
- IC50 (Thymidine phosphorylase): > 100 µM
- inhibition (Uridine phosphorylase 1 [1]): 80%
- inhibition (Uridine phosphorylase 1 [4]): inactive
Structure (SMILES): Cc1c(CNCCO)c(O)[nH]c(=O)c1C#N
- Activity (HaCaT [11]): Non-toxic
- Activity (HT-29 [12]): inactive
- fold change (FC) (SW-620 [13]): 6
- fold change (FC) (HT-29 [14]): 9
- Activity (HaCaT [9]): Non-toxic
- Activity (SW-620 [15]): inactive

- inhibition (Uridine phosphorylase 1 [1]): 16%
Structure (SMILES): CCCc1cc(O)[nH]c(=O)c1C#N

- inhibition (Uridine phosphorylase 1 [1]): 9.5%
Structure (SMILES): Cc1cc(O)[nH]c(=O)c1C

- Kii (Uridine phosphorylase 1 [2]): 98 nM
- Kd (Uridine phosphorylase 1 [16]): 7 µM
- Kis (Uridine phosphorylase 1 [3]): 94 nM
- IC50 (Thymidine phosphorylase): > 100 µM
- inhibition (Uridine phosphorylase 1 [1]): 82%
- inhibition (Uridine phosphorylase 1 [4]): inactive
Structure (SMILES): Cc1c(CNC(CO)CO)c(O)[nH]c(=O)c1C#N

- half-life [17]: 2 min
- metabolised (Uridine phosphorylase 1 [18]): > 80%
Structure (SMILES): O=c1ccn([C@@H]2O[C@H](CO)[C@@H](O)[C@H]2O)c(=O)[nH]1 [URIDINE]

- Kii (Uridine phosphorylase 1 [2]): 332 nM
- Kii (Uridine phosphorylase 1 [19]): 635 nM
- Kis (Uridine phosphorylase 1 [20]): 375 nM
- IC50 (Thymidine phosphorylase): > 100 µM
- inhibition (Uridine phosphorylase 1 [1]): 70%
- inhibition (Uridine phosphorylase 1 [4]): inactive
Structure (SMILES): Cc1cc(O)[nH]c(=O)c1C#N
- Activity (HaCaT [11]): Non-toxic
- Activity (HT-29 [12]): inactive
- fold change (FC) (SW-620 [13]): 12
- Activity (HT-29 [8]): inactive
- Activity (HaCaT [9]): Non-toxic
- Activity (SW-620 [15]): inactive

- inhibition (Uridine phosphorylase 1 [1]): 2%
Structure (SMILES): N#Cc1c(Cc2ccccc2)cc(O)[nH]c1=O

- inhibition (Uridine phosphorylase 1 [1]): 25%
Structure (SMILES): CCN(CC)Cc1c(O)[nH]c(=O)c(C#N)c1C

- inhibition (Uridine phosphorylase 1 [1]): 38%
Structure (SMILES): O=c1cccc(O)[nH]1

- Kii (Uridine phosphorylase 1 [5]): 666 nM
- Kis (Uridine phosphorylase 1 [6]): 565 nM
- Kii (Uridine phosphorylase 1 [19]): 2550 nM
- Kis (Uridine phosphorylase 1 [20]): 2610 nM
- IC50 (Thymidine phosphorylase): > 100 µM
- inhibition (Uridine phosphorylase 1 [1]): 67%
- inhibition (Uridine phosphorylase 1 [4]): inactive
Structure (SMILES): N#Cc1ccc(O)[nH]c1=O

- inhibition (Uridine phosphorylase 1 [1]): 25%
Structure (SMILES): CCc1cc(O)[nH]c(=O)c1C#N

The remaining lines, values behind:

Structure (SMILES): Cc1c(-c2ccccc2)c(O)[nH]c(=O)c1C#N
- inhibition (Uridine phosphorylase 1 [1]): 12%

Structure (SMILES): Cc1cc(O)[nH]c(=O)c1
- inhibition (Uridine phosphorylase 1 [1]): 16%

Structure (SMILES): Cc1c(CN(C)C)c(O)[nH]c(=O)c1C#N
- Kii (Uridine phosphorylase 1 [2]): 107 nM
- Kis (Uridine phosphorylase 1 [3]): 99 nM
- IC50 (Thymidine phosphorylase): > 100 µM
- inhibition (Uridine phosphorylase 1 [1]): 81%
- inhibition (Uridine phosphorylase 1 [4]): inactive

Structure (SMILES): Cc1c(CN2CCOCC2)c(O)[nH]c(=O)c1C#N
- inhibition (Uridine phosphorylase 1 [1]): 51%

Structure (SMILES): CC(C)c1cc(O)[nH]c(=O)c1C#N
- inhibition (Uridine phosphorylase 1 [1]): 31%

Structure (SMILES): N#Cc1c(-c2ccccc2)cc(O)[nH]c1=O
- inhibition (Uridine phosphorylase 1 [1]): 42%

Structure (SMILES): Cc1c(CNCC(O)CO)c(O)[nH]c(=O)c1C#N (stereo not given)
- Kii (Uridine phosphorylase 1 [2]): 182 nM
- Kis (Uridine phosphorylase 1 [3]): 109 nM
- IC50 (Thymidine phosphorylase): > 100 µM
- inhibition (Uridine phosphorylase 1 [1]): 78%
- inhibition (Uridine phosphorylase 1 [4]): inactive

Structure (SMILES): Cc1c(CN2CCCCC2)c(O)[nH]c(=O)c1C#N
- inhibition (Uridine phosphorylase 1 [1]): 49%

Structure (SMILES): Cc1ccc(O)[nH]c1=O
- inhibition (Uridine phosphorylase 1 [1]): 12%

Structure (SMILES): O=c1[nH]cc(CNCCO)c(=O)[nH]1
- inhibition (Uridine phosphorylase 1 [1]): 2%

Structure (SMILES): Cc1c(Cc2ccccc2)c(O)[nH]c(=O)c1C#N
- inhibition (Uridine phosphorylase 1 [1]): 43%
